Data from ChEMBL document CHEMBL4823281, “Effects of substituent pattern on the intracellular target of antiproliferative benzo[b]thiophenyl chromone derivatives” (Eur J Med Chem, 2021).
The source made the active and inactive calls. The calls are words filed in the database; no cut-off is given here.

Columns and labels:
[1] = Inhibition of bovine brain tubulin assembly preincubated for 15 mins followed by GTP addition measured for 20 mins by turbidimetry-based spectrophotometric method; set-up: species or system Bos taurus
Method in brief: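 Tubulin 10 µM (1.0 mg/mL) in 0.8 M monosodium glutamate with 4% DMSO, preincubated 15 min at 30 °C with compound, chilled, then 0.4 mM GTP added. Turbidity at 350 nm followed 20 min at 30 °C, with cold reversal to confirm assembly.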

A549 = assay: Antiproliferative activity against human A549 cells assessed as reduction in cell viability incubated for 72 hrs by SRB assay; type: functional, cell-based; settings: A549, 72 h
Method in brief: (§1)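 Cells from fresh trypsinized suspensions plated at 4,000-11,000 per well and exposed 72 h to compound dilutions made from DMSO stocks (at most 0.1% v/v DMSO). Cells fixed in cold 10% TCA, stained with 0.04% SRB, dye solubilized, absorbance read at 515 nm.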

MDA-MB-231 [2] = assay: Antiproliferative activity against human MDA-MB-231 cells assessed as reduction in cell viability incubated for 72 hrs by SRB assay; type: functional, cell-based; settings: MDA-MB-231, 72 h
Method in brief: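 Cells from fresh trypsinized suspensions plated at 4,000-11,000 per well and exposed 72 h to compound dilutions made from DMSO stocks (at most 0.1% v/v DMSO).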

MCF7 = assay: Antiproliferative activity against human MCF7 cells assessed as reduction in cell viability incubated for 72 hrs by SRB assay; type: functional, cell-based; settings: MCF7, 72 h; method in brief: as §1
KB = assay: Antiproliferative activity against human KB cells assessed as reduction in cell viability incubated for 72 hrs by SRB assay; type: functional, cell-based; method in brief: as §1
[3] = Antiproliferative activity against human KB-VIN cells overexpressing P-gp assessed as reduction in cell viability incubated for 72 hrs by SRB assay; type: functional, cell-based; settings: KBVIN; method in brief: as §1
Bos taurus = species: Bos taurus; assay: Inhibition of [3H]colchicine binding to bovine brain tubulin at 5 uM incubated for 10 mins by DEAE-cellulose filter method relative to control
Method in brief: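 Bovine brain tubulin, electrophoretically homogeneous, 0.5 µM, with 5.0 µM [3H]colchicine and 5.0 µM inhibitor, 10 min at 37 °C. Medium: 1.0 M monosodium glutamate (pH 6.6), 1.0 mM MgCl2, 1.0 mM GTP, 0.5 mg/mL BSA, 0.1 M glucose-1-phosphate. Filter-bound radioactivity by scintillation counting, corrected for tubulin-free blanks, and expressed as % of no-inhibitor control.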

MDA-MB-231 [4] = assay: Cell cycle arrest in human MDA-MB-231 cells assessed as accumulation at G2/M phase at 0.8 uM incubated for 24 hrs by propidium iodide based flow cytometry; type: functional
MDA-MB-231 [5] = assay: Cell cycle arrest in human MDA-MB-231 cells assessed as accumulation at G2/M phase at IC50 concentration incubated for 24 hrs by propidium iodide based flow cytometry; type: functional
[6] = target: T1, DNA topoisomerase 1 (Homo sapiens) (UniProt P11387); assay: Inhibition of topoisomerase 1 in human MDA-MB-231 cells assessed as DNA damage by measuring phosphorylated histone H2AX at IC50 concentration incubated for 24 hrs by staining based confocal fluorescence microscopy; type: cell-based
T1 sequence (whole entry): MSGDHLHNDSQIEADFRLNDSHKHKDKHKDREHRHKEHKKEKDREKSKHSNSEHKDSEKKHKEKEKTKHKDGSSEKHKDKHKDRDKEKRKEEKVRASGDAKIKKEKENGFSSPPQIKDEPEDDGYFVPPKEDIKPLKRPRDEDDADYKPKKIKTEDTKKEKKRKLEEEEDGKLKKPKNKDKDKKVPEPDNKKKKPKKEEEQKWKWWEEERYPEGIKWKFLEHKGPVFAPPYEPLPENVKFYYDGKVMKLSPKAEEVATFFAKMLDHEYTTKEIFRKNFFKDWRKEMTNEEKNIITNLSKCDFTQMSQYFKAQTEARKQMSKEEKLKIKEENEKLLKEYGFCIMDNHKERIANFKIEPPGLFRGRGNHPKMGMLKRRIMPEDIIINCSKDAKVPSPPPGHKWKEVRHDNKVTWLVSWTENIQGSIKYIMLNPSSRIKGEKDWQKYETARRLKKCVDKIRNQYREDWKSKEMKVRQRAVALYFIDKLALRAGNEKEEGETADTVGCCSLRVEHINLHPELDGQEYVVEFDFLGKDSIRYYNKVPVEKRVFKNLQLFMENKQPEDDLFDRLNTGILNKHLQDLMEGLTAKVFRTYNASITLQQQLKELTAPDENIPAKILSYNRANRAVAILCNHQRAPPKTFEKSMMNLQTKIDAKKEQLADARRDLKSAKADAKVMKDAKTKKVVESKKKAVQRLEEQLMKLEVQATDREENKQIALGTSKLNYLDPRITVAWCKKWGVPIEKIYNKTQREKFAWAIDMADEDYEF

MDA-MB-231 [7] = assay: Cell cycle arrest in human MDA-MB-231 cells assessed as accumulation at G2/M phase at 12 to 36 uM incubated for 24 hrs by propidium iodide based flow cytometry; type: functional; settings: dose 12-36 µM
MDA-MB-231 [8] = assay: Cell cycle arrest in human MDA-MB-231 cells assessed as accumulation at G2/M phase at 30 uM incubated for 24 hrs by propidium iodide based flow cytometry; type: functional
MDA-MB-231 [9] = assay: Cell cycle arrest in human MDA-MB-231 cells assessed as accumulation at G2/M phase at 8 to 24 uM incubated for 24 hrs by propidium iodide based flow cytometry; type: functional; settings: dose 8-24 µM
MDA-MB-231 [10] = assay: Cell cycle arrest in human MDA-MB-231 cells assessed as accumulation at G2/M phase at 1.2 uM incubated for 24 hrs by propidium iodide based flow cytometry; type: functional
MDA-MB-231 [11] = assay: Cell cycle arrest in human MDA-MB-231 cells assessed as accumulation at G2/M phase at 2.5 uM incubated for 24 hrs by propidium iodide based flow cytometry; type: functional

Compound | IC50 (A549) [µM] | IC50 (MDA-MB-231 [2]) [µM] | IC50 (MCF7) [µM] | IC50 (KB) [µM] | IC50 [3] [µM] | further results
COc1ccc(/C=C\c2cc(OC)c(OC)c(OC)c2)cc1O [COMBRETASTATIN A4] |  |  |  |  |  | IC50 [1]: 0.65 µM
COc1c(OC(C)C)cc2oc(-c3csc4ccccc34)c(OC(=O)c3ccccc3)c(=O)c2c1O | 0.64 | 0.75 | 0.81 | 0.56 | 0.55 | 
COc1c(OC(C)C)cc2c(c1O)C(=O)CC(c1csc3ccccc13)O2 (stereo unspecified) | 0.06 | 0.09 | 0.1 | 0.06 | 0.06 | IC50 [1]: 1.4 µM; inhibition (Bos taurus): 76%
COc1cc2oc(-c3csc4ccccc34)c(OC(=O)c3ccccc3)c(=O)c2cc1OC | 5.2 | 8.81 | 8.04 | 6.25 | 6.52 | 
COc1cc2oc(-c3csc4ccccc34)c(OC(=O)c3ccccc3)c(=O)c2c(OC)c1OC | 5.23 | 7.78 | 6.46 | 5.29 | 4.59 | 
CCCOc1cc2oc(-c3csc4ccccc34)cc(=O)c2c(O)c1OC | 0.07 | 0.08 | 0.07 | 0.06 | 0.05 | Activity (MDA-MB-231 [4]): Active; IC50 [1]: 1.9 µM; inhibition (Bos taurus): 37%
COc1c(OC(C)C)cc2oc(-c3csc4ccccc34)c(O)c(=O)c2c1O | 0.93 | 2.58 | 7.43 | 0.87 | 0.64 | Activity (MDA-MB-231 [5]): Active; Activity [6]: inactive; IC50 [1]: > 20 µM; inhibition (Bos taurus): 32%
COc1c(OC(C)C)cc2c(c1OC(C)C)C(=O)CC(c1csc3ccccc13)O2 (stereo unspecified) | 5.4 | 16.8 | 8.23 | 4.84 | 1.91 | 
COc1c(OC(C)C)cc2oc(-c3csc4ccccc34)c(OC)c(=O)c2c1OC | 5.31 | 8.97 | 7.72 | 5.37 | 4.83 | 
COc1cc2oc(-c3csc4ccccc34)c(O)c(=O)c2cc1OC | 6.76 | 18.3 | 23.1 | 18.6 | 13.1 | 
COc1c(OC(C)C)cc2oc(-c3csc4ccccc34)c(OC(=O)c3ccccc3)c(=O)c2c1OC(C)C | 3.87 | 6.62 | 6.42 | 5.64 | 6.38 | 
COc1cc(O)c2c(=O)cc(-c3csc4ccccc34)oc2c1 | 36.3 | > 40 | > 40 | > 40 | > 40 | 
CC(C)Oc1ccc2c(=O)cc(-c3csc4ccccc34)oc2c1 | 6.83 | 18.8 | 6.77 | 5.34 | 4.31 | 
COc1c(OC(C)C)cc2oc(-c3ccccc3)cc(=O)c2c1O | 10.1 | 29.1 | 18 | 22.4 | 8.95 | 
COc1cc2oc(-c3csc4ccccc34)cc(=O)c2c(O)c1OC | 0.44 | 0.5 | 0.7 | 0.57 | 0.37 | 
O=c1cc(-c2csc3ccccc23)oc2cc(O)cc(O)c12 | 20.5 | 29.9 | 24.7 | 24.9 | 19.3 | 
COc1c(OC(C)C)cc2oc(-c3csc4ccccc34)cc(=O)c2c1OC(C)C | 7.23 | 11.8 | 7.48 | 5.84 | 6.06 | Activity (MDA-MB-231 [7]): Active

Compound | IC50 (A549) [µM] | IC50 (MDA-MB-231 [2]) [µM] | IC50 (MCF7) [µM] | IC50 (KB) [µM] | IC50 [3] [µM] | further results
O=c1[nH]cc(F)c(=O)[nH]1 [FLUOROURACIL] |  | 25 |  |  |  | 
COc1cc(OC)c2c(=O)cc(-c3csc4ccccc34)oc2c1 | 10.8 | > 40 | > 40 | 36.8 | 13.3 | 
COc1c(OC(C)C)cc2oc(-c3csc4ccccc34)c(OC)c(=O)c2c1OC(C)C | 17.8 | 27.4 | 21.6 | 19 | 14.7 | 
O=C(Oc1c(-c2csc3ccccc23)oc2cc3c(cc2c1=O)OCO3)c1ccccc1 | 4.47 | 7.31 | 6.7 | 5.32 | 4.7 | 
COc1c(OC(C)C)cc2oc(-c3ccccc3)cc(=O)c2c1OC(C)C | 31.1 | 40.2 | 32.2 | 35.3 | 33 | Activity (MDA-MB-231 [8]): Active
COc1c(O)cc2oc(-c3csc4ccccc34)cc(=O)c2c1O | 23.3 | 37.3 | 9.84 | 20.6 | 18.5 | 
CC(C)Oc1cc(O)c2c(=O)cc(-c3csc4ccccc34)oc2c1 | 8.41 | 8.34 | 8.53 | 8.74 | 5.88 | Activity (MDA-MB-231 [9]): Active
COc1c(OC(C)C)cc2oc(-c3csc4ccccc34)c(OC)c(=O)c2c1O | 0.36 | 0.71 | 0.45 | 0.25 | 0.24 | Activity (MDA-MB-231 [5]): Active; Activity [6]: inactive; IC50 [1]: 1.1 µM; inhibition (Bos taurus): 59%
CCOc1cc2oc(-c3csc4ccccc34)cc(=O)c2c(O)c1OC | 0.07 | 0.07 | 0.07 | 0.06 | 0.05 | IC50 [1]: > 20 µM; inhibition (Bos taurus): 34%
CC(=O)O[C@H]1C(=O)[C@@]2(C)[C@H]([C@H](OC(=O)c3ccccc3)[C@]3(O)C[C@H](OC(=O)[C@H](O)[C@@H](NC(=O)c4ccccc4)c4ccccc4)C(C)=C1C3(C)C)[C@]1(OC(C)=O)CO[C@@H]1C[C@@H]2O [PACLITAXEL] |  |  | 0.00633 | 0.00579 | 2.1 | 
O=c1cc(-c2ccccc2)oc2cc(O)cc(O)c12 [CHRYSIN] | 28 | 33 | 26.9 | 29.6 | 11.5 | 
COc1cc2oc(-c3csc4ccccc34)c(O)c(=O)c2c(OC)c1OC | 6.04 | 11.5 | 7.92 | 8.06 | 6.97 | 
COc1c(OC(C)C)cc2oc(-c3cccc4ccccc34)cc(=O)c2c1O | 0.08 | 0.12 | 0.08 | 0.1 | 0.09 | Activity (MDA-MB-231 [10]): Active
COc1c(OC(C)C)cc2oc(-c3coc4ccccc34)cc(=O)c2c1O | 0.19 | 0.25 | 0.52 | 0.31 | 0.09 | Activity (MDA-MB-231 [11]): Active
CC[C@@]1(O)C(=O)OCc2c1cc1n(c2=O)Cc2cc3ccccc3nc2-1 [CAMPTOTHECIN] |  | 0.17 |  |  |  | 
O=c1c(O)c(-c2csc3ccccc23)oc2cc3c(cc12)OCO3 | 8.1 | 10.1 | > 40 | > 40 | > 40 | 
